Laboratory results from ChEMBL document CHEMBL4339182, “Pyridine and nitro-phenyl linked 1,3,4-thiadiazoles as MDR-TB inhibitors” (Eur J Med Chem, 2019).
≈ marks a conversion by molar mass, not a printed value.

Experiments:
[1] = test system: Mycobacterium tuberculosis; assay: Antimycobacterial activity against Mycobacterium tuberculosis H37Rv incubated for 12 to 28 days by agar dilution method; assay type: functional
Method in brief: (§1)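 Conventional Lowenstein-Jensen agar dilution. Compound stock dilutions in DMSO (200 to 1.56 µg/mL) were added to liquid L.J. medium, which was then sterilized by inspissation. Culture was harvested in 0.85% saline. Tubes were kept 24 h at 37 °C, streaked with 5 x 10⁴ bacilli per tube, and incubated at 37 °C. Growth was read at days 12, 22 and 28 against drug-free controls. MIC was the lowest concentration giving no colonies or fewer than 20 (≥99% inhibition), converted from µg/mL to µM.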

[2] = test system: Mycobacterium tuberculosis; assay: Antimycobacterial activity against Mycobacterium tuberculosis MDR-TB incubated for 12 to 28 days by agar dilution method; assay type: functional; method in brief: as §1
[3] = test system: Vero; assay: Cytotoxicity against African green monkey Vero cells assessed as reduction in cell viability incubated for 72 hrs by MTT assay; assay type: cell-based; conditions: Chlorocebus sabaeus
Method in brief: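 Vero cells were grown in DMEM with 2 mM Na₂CO₃ and 10% FBS at 37 °C under 5% CO₂ until confluent, then diluted in PBS. Compounds came from DMSO stocks diluted in medium, with 1% DMSO final. Exposure was 72 h at 37 °C. Monolayers were washed with warm HBSS, then MTS-PMS was added for 3 h and absorbance read at 490 nm.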

[4] = test system: Mycobacterium tuberculosis; assay: Antimycobacterial activity against Mycobacterium tuberculosis H37Rv ATCC 27294 by microplate alamar blue assay; assay type: functional

| SMILES | MIC90 [1] [µM] | MIC90 [2] [µM] | IC50 [3] [µM] | MIC90 [4] [µg/mL] |
| --- | --- | --- | --- | --- |
| CO[C@H]1/C=C/O[C@@]2(C)Oc3c(C)c(O)c4c(O)c(c(/C=N/N5CCN(C)CC5)c(O)c4c3C2=O)NC(=O)/C(C)=C\C=C\[C@H](C)[C@H](O)[C@@H](C)[C@@H](O)[C@@H](C)[C@H](OC(C)=O)[C@@H]1C [RIFAMPIN] | 0.152 (≈ 0.125 µg/mL) | 128 (≈ 105 µg/mL) |  |  |
| O=C(Nc1nnc(-c2cccc([N+](=O)[O-])c2)s1)c1ccco1 | 19 (≈ 6.01 µg/mL) | 39 (≈ 12.3 µg/mL) | 312 |  |
| CC(Cl)CC(=O)Nc1nnc(-c2cccc([N+](=O)[O-])c2)s1 (stereo not drawn) | > 200 | > 200 |  |  |
| O=C(CCl)Nc1nnc(-c2ccc([N+](=O)[O-])cc2)s1 | 168 (≈ 50.2 µg/mL) | > 200 |  |  |
| O=C(CCCCl)Nc1nnc(-c2ccc([N+](=O)[O-])cc2)s1 | 153 (≈ 50 µg/mL) | > 200 |  |  |
| COc1ccc(C(=O)Nc2nnc(-c3cccc([N+](=O)[O-])c3)s2)cc1 | 35 (≈ 12.5 µg/mL) | 280 (≈ 99.8 µg/mL) |  |  |
| O=C(Nc1nnc(-c2cccc([N+](=O)[O-])c2)s1)c1ccc([N+](=O)[O-])cc1 | 33 (≈ 12.3 µg/mL) | 134 (≈ 49.8 µg/mL) | 268 |  |
| COc1ccc(C(=O)Nc2nnc(-c3ccc([N+](=O)[O-])cc3)s2)cc1 | 35 (≈ 12.5 µg/mL) | 140 (≈ 49.9 µg/mL) | 278 |  |
| CC(C)(C)C(=O)Nc1nnc(-c2cccc([N+](=O)[O-])c2)s1 | 204 (≈ 62.5 µg/mL) | > 200 |  |  |
| O=C(Cl)CCCCC(=O)Nc1nnc(-c2ccncc2)s1 | 192 (≈ 62.4 µg/mL) | > 200 |  |  |
| CC(Cl)CC(=O)Nc1nnc(-c2ccncc2)s1 (stereo not drawn) | > 200 | > 200 |  |  |
| O=C(Nc1nnc(-c2ccc([N+](=O)[O-])cc2)s1)c1ccco1 | 9.87 (≈ 3.12 µg/mL) | 9.87 (≈ 3.12 µg/mL) | 306 |  |
| C/C=C/C(CCC)N(C(=O)c1ccccc1)c1nnc(-c2ccc([N+](=O)[O-])cc2)s1 (stereo not drawn) | 117 (≈ 49.4 µg/mL) | > 200 |  |  |
| O=C(Nc1nnc(-c2ccc([N+](=O)[O-])cc2)s1)c1ccc([N+](=O)[O-])cc1 | 16.8 (≈ 6.25 µg/mL) | 67 (≈ 24.9 µg/mL) | 290 |  |
| CC(C)(C)C(=O)Nc1nnc(-c2ccc([N+](=O)[O-])cc2)s1 | 204 (≈ 62.5 µg/mL) | > 200 |  |  |
| O=C(Cl)CCCCC(=O)Nc1nnc(-c2ccc([N+](=O)[O-])cc2)s1 | 135 (≈ 49.8 µg/mL) | 271 (≈ 99.9 µg/mL) |  |  |
| CCCCC(=O)Nc1nnc(-c2ccncc2)s1 | 95 (≈ 24.9 µg/mL) | 381 (≈ 100 µg/mL) |  |  |
| O=C(Nc1nnc(-c2ccc([N+](=O)[O-])cc2)s1)C(Cl)(Cl)Cl | 273 (≈ 100 µg/mL) | > 200 |  |  |
| O=C(CSc1nnc(-c2ccc([N+](=O)[O-])o2)s1)Oc1ccccc1 |  |  |  | 0.78 (≈ 2.15 µM) |
| NNC(=O)c1ccncc1 [ISONIAZID] | 3.64 (≈ 0.499 µg/mL) | > 200 |  |  |
| CCC(=O)Nc1nnc(-c2cccc([N+](=O)[O-])c2)s1 | 89 (≈ 24.8 µg/mL) | > 200 |  |  |
| CCCC(=O)Nc1nnc(-c2cccc([N+](=O)[O-])c2)s1 | 42 (≈ 12.3 µg/mL) | > 200 |  |  |

| SMILES | MIC90 [1] [µM] | MIC90 [2] [µM] | IC50 [3] [µM] | MIC90 [4] [µg/mL] |
| --- | --- | --- | --- | --- |
| O=C(Nc1nnc(-c2ccc([N+](=O)[O-])cc2)s1)c1ccccc1 | 38 (≈ 12.4 µg/mL) | 306 (≈ 99.9 µg/mL) |  |  |
| CN[C@@H]1C[C@H]2O[C@@](C)([C@@H]1OC)n1c3ccccc3c3c4c(c5c6ccccc6n2c5c31)C(=O)NC4 [STAUROSPORINE] |  |  | 0.028 |  |
| CCCC(=O)Nc1nnc(-c2ccc([N+](=O)[O-])cc2)s1 | 42 (≈ 12.3 µg/mL) | 171 (≈ 50 µg/mL) | 301 |  |
| CC(C)(C)C(=O)Nc1nnc(-c2ccncc2)s1 | 238 (≈ 62.4 µg/mL) | > 200 |  |  |
| CCCCC(=O)Nc1nnc(-c2ccc([N+](=O)[O-])cc2)s1 | 40 (≈ 12.3 µg/mL) | 163 (≈ 49.9 µg/mL) | 278 |  |
| O=C(CCl)Nc1nnc(-c2cccc([N+](=O)[O-])c2)s1 | 21 (≈ 6.27 µg/mL) | > 200 |  |  |
| O=C(Nc1nnc(-c2cccc([N+](=O)[O-])c2)s1)c1ccccc1 | 38 (≈ 12.4 µg/mL) | > 200 |  |  |
| O=C(CCCCl)Nc1nnc(-c2ccncc2)s1 | 221 (≈ 62.5 µg/mL) | > 200 |  |  |
| CCCCC(=O)Nc1nnc(-c2cccc([N+](=O)[O-])c2)s1 | 40 (≈ 12.3 µg/mL) | 163 (≈ 49.9 µg/mL) | 289 |  |
| O=[N+]([O-])c1ccc(CSc2nnc(-c3ccc([N+](=O)[O-])o3)s2)cc1 |  |  |  | 3.13 (≈ 8.59 µM) |
| O=C(Cl)CCCCC(=O)Nc1nnc(-c2cccc([N+](=O)[O-])c2)s1 | 135 (≈ 49.8 µg/mL) | > 200 |  |  |
| O=C(Nc1nnc(-c2ccncc2)s1)c1ccc([N+](=O)[O-])cc1 | 9.93 (≈ 3.25 µg/mL) | 76 (≈ 24.9 µg/mL) | 369 |  |
| O=C(Nc1nnc(-c2ccncc2)s1)c1cccs1 | 21 (≈ 6.06 µg/mL) | > 200 |  |  |
| CCC(=O)Nc1nnc(-c2ccc([N+](=O)[O-])cc2)s1 | 89 (≈ 24.8 µg/mL) | > 200 |  |  |
| O=C(Nc1nnc(-c2cccc([N+](=O)[O-])c2)s1)c1cccs1 | 301 (≈ 100 µg/mL) | > 200 |  |  |
| CCCC(=O)Nc1nnc(-c2ccncc2)s1 | 201 (≈ 49.9 µg/mL) | > 200 |  |  |
| O=C(CCCCl)Nc1nnc(-c2cccc([N+](=O)[O-])c2)s1 | 153 (≈ 50 µg/mL) | > 200 |  |  |
| O=C(Nc1nnc(-c2ccncc2)s1)C(Cl)(Cl)Cl | > 200 | > 200 |  |  |
| O=C(CCl)Nc1nnc(-c2ccncc2)s1 | 196 (≈ 49.9 µg/mL) | > 200 |  |  |
| Cc1ccc(C(=O)Nc2nnc(-c3ccc([N+](=O)[O-])cc3)s2)cc1 | 18.4 (≈ 6.26 µg/mL) | 147 (≈ 50 µg/mL) | 310 |  |
| O=C(Nc1nnc(-c2ccc([N+](=O)[O-])cc2)s1)c1cccs1 | > 200 | > 200 |  |  |
